An excerpt weighted towards active compounds, which were near 4.6% of everything screened.
HDAC3 inh: human HDAC3 inhibition | inhibition, % at 8.3 µM | O15379 | recombinant HDAC3, fluorogenic peptide/trypsin coupled, fluorescence | 320,000 compounds, 0.15% hits; in the data active = inhibition above about 26%, passing the limit was not always enough
UCH37 DUB inh: inhibitors of human deubiquitinating enzyme UCH37 | Q9Y5K5 | purified proteasome/UCH37, Ub-AMC cleavage fluorescence | inhibition, % (test concentration not listed) | 330,000 compounds, 0.33% hits;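 active = mean inhibition over replicate wells above about 20%, limit read from the data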;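 also: 0% = compound-free wells with enzyme and 100% = wells lacking proteasome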
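assay system = human UCH37 enzyme supplied as purified proteasome complex | amount = proteasome at 0.15 nM in the dispensed enzyme solution | schedule = 30 min compound-proteasome preincubation then 25 min substrate reaction, room temperature | measured by = fluorescence, ex 355 nm, em 460 nm | benchmarks = no-proteasome wells (full inhibition) and compound-free wells (no inhibition)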
ALR H2O2 inh: blocks human ALR sulfhydryl oxidase activity; P55789; purified ALR, DTT oxidation, H2O2 HRP-luminol luminescence; inhibition, % (test concentration not listed); 290,000 compounds, 3.8% hits;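 active = mean replicate inhibition above about 79%, with every replicate also reaching it, limit read from the data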
Target sequence (P55789 whole entry, looked up): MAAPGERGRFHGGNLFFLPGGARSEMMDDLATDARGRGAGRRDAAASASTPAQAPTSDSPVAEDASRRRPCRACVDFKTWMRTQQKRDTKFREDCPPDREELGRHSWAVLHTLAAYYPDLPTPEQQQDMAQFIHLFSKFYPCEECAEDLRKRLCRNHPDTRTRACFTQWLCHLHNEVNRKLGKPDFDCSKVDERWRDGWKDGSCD
Rtt109 HAT inh: blocks Candida albicans Rtt109/Vps75 acetyltransferase activity; Q5AAJ8; purified Rtt109/Vps75, ThioGlo CoA-SH fluorescence, 4 h; inhibition, % at 34.9 µM; 330,000 compounds, 0.16% hits; AID 540336;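 active = inhibition of at least 50% in every replicate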
FAS-TE inh: FAS thioesterase (human) inhibition; recombinant FAS-TE, OMFH fluorogenic substrate, fluorescence endpoint; 360,000 compounds, 0.67% hits; inhibition, % at 15 µM; AID 602261; P49327;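 active = compounds whose normalised, plate-corrected inhibition of enzyme fluorescence in the single-dose primary screen is 50% or more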;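 also: 0% = DMSO with enzyme and 100% = substrate without enzyme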
PfM18AAP inh: blocks P. falciparum M18 aspartyl aminopeptidase | recombinant PfM18AAP, H-Glu-NHMec fluorogenic cleavage | inhibition, % at 7.35 µM | 290,000 compounds, 1.2% hits;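 active = inhibition above the campaign mean inhibition over all tested compounds plus 3 SD, cut at about 28% in these data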;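 also: 0% = plate median of test compound wells and 100% = 2 mM ZnCl2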
FAS-TE conf: FAS thioesterase (human) inhibition, confirmation. shares compounds with FAS-TE inh. recombinant FAS-TE, OMFH fluorogenic substrate, fluorescence. inhibition, % at 15 µM. 2,300 compounds, 45% hits. AID 624325;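 active = compounds inhibiting the enzyme by at least 50% at 15 µM in any one of the replicates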;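 also: 0% = enzyme with DMSO only and 100% = wells lacking enzyme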
* = called active by the depositor.

For CC(=NNC(=S)Nc1ccc(C)cc1)c1cccc(N)c1 the results were UCH37 DUB inh -17.
C#CCN(C[C@H]1[C@H](OC(=O)NCc2ccccc2)[C@H](OC(=O)NCc2ccccc2)C[C@H]2C(=O)N(c3ccccc3)C(=O)[C@@H]12)S(=O)(=O)c1ccc(C)cc1 was read as FAS-TE inh 62* and FAS-TE conf 20.
`CC(=O)Nc1ccc(NC(=NS(=O)(=O)c2ccccc2)c2ccccc2)cc1` gave UCH37 DUB inh 0.
`O=C(NCCc1cccc(Cl)c1)c1cc([N+](=O)[O-])ccc1Cl` gave HDAC3 inh 0, UCH37 DUB inh -1, ALR H2O2 inh 0, Rtt109 HAT inh -6, FAS-TE inh 64*, PfM18AAP inh -1 and FAS-TE conf 46.
COc1ccc(CNC(=O)/C=C/c2cc([N+](=O)[O-])ccc2OC(F)F)cc1 was read as HDAC3 inh -3, UCH37 DUB inh 1, ALR H2O2 inh -2, Rtt109 HAT inh -7, FAS-TE inh 82*, PfM18AAP inh -3 and FAS-TE conf 65*.
Screening CCOC(=O)c1oc2ccccc2c1CN1CCN(C(=O)c2ccccc2)CC1 returned HDAC3 inh 2, UCH37 DUB inh 6, ALR H2O2 inh -3, Rtt109 HAT inh 3, FAS-TE inh -2 and PfM18AAP inh 4.
For Cc1ccc(C(=O)CN(CCC(=O)O)S(=O)(=O)c2ccc([N+](=O)[O-])cc2)cc1 the results were HDAC3 inh -11, UCH37 DUB inh 3, ALR H2O2 inh -61, Rtt109 HAT inh 6, FAS-TE inh 62* and FAS-TE conf 79*.
Screening CNC(=O)N(O)C1N(N=Cc2ccccc2F)C(=S)SC1(C)C (stereo unspecified) returned UCH37 DUB inh 7.
CCc1ccc(OCC(=O)NN=Cc2ccc(OS(=O)(=O)c3ccc(C)cc3)c(OC)c2)cc1 was read as UCH37 DUB inh 2.
O=C(COC(=O)c1cc(S(=O)(=O)N2CCOCC2)ccc1F)Nc1cc([N+](=O)[O-])ccc1F was read as HDAC3 inh 5, UCH37 DUB inh 2, Rtt109 HAT inh -3 and FAS-TE inh 7.
Cc1cc(C)cc(-n2c(C)cc(C=NNC(=O)CSc3ncccn3)c2C)c1 was read as UCH37 DUB inh 2.
`O=S(=O)(Nc1cccc(-c2ccc(N3CCCCCC3)nn2)c1)c1cccc(F)c1` gave HDAC3 inh 8, UCH37 DUB inh 6, ALR H2O2 inh -3, Rtt109 HAT inh 6, FAS-TE inh 61*, PfM18AAP inh 13 and FAS-TE conf 1.
S=c1[nH]nc(-c2cc(-c3ccccc3)n[nH]2)n1N=Cc1ccc(Cl)cc1 was read as UCH37 DUB inh 5.
CC(C)Oc1ccc(S(=O)(=O)N2CCOCC2)cc1NC(=O)c1nn(C)c(=O)c2ccccc12 was read as UCH37 DUB inh 0, Rtt109 HAT inh 5, FAS-TE inh 67* and FAS-TE conf 26.
Screening Cc1cc(C)c(NC(=O)COC(=O)c2cc([N+](=O)[O-])ccc2N2CCOCC2)c(C)c1 returned HDAC3 inh 0, UCH37 DUB inh 3, ALR H2O2 inh -1, Rtt109 HAT inh 38, FAS-TE inh 65*, PfM18AAP inh -7 and FAS-TE conf 54*.
Clc1ccc(N2N=C(c3cccs3)CC2c2ccco2)cc1 (stereo unspecified) was read as HDAC3 inh -53, UCH37 DUB inh inactive, ALR H2O2 inh -5, Rtt109 HAT inh -21, FAS-TE inh 22 and PfM18AAP inh -7.
Screening Cc1nn(C)cc1C(C(=O)NC1CCCCC1)N(C(=O)Cc1cccs1)c1ccc(C(C)C)cc1 (stereo unspecified) returned HDAC3 inh 1, UCH37 DUB inh 4, ALR H2O2 inh -1, Rtt109 HAT inh -16, FAS-TE inh 61*, PfM18AAP inh 6 and FAS-TE conf 59*.
For COc1ccc(-c2nc(CS(=O)CC(=O)NC3CCCCC3)c(C)o2)cc1 (stereo unspecified) the results were HDAC3 inh 3, UCH37 DUB inh -2, ALR H2O2 inh 66, Rtt109 HAT inh -13, FAS-TE inh -7 and PfM18AAP inh -8.

From PubChem
